Reference: ChEMBL document CHEMBL1156936, “2,3-Diamino acid modifying 3S-tetrahydroisoquinoline-3-carboxylic acids: leading to a class of novel agents with highly unfolded conformation, selective in vitro anti-platelet aggregation and potent in vivo anti-thrombotic activity” (Bioorg Med Chem, 2010)
Square brackets hold non-standard residues; d marks the D form. Peptide text beside a SMILES is read from it. Tic = O=C(O)[C@@H]1Cc2ccccc2CN1

Tests used:
[1] = tested on: Platelet; assay: Inhibition of adenosine diphosphate-induced pig platelet aggregation measured for 5 mins; assay type: functional, cell-based; conditions: Sus scrofa
[2] = tested on: Platelet; assay: Inhibition of arachidonic acid-induced pig platelet aggregation measured for 5 mins; assay type: functional, cell-based; conditions: Sus scrofa
[3] = tested on: Platelet; assay: Inhibition of platelet activating factor-induced pig platelet aggregation measured for 5 mins; assay type: functional, cell-based; conditions: Sus scrofa
[4] = tested on: Platelet; assay: Inhibition of thrombin-induced pig platelet aggregation measured for 5 mins; assay type: functional, cell-based; conditions: Sus scrofa
In short: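 Pig blood spun at 1000g for 10 min to give PRP and at 1500g for 10 min to give PPP. Platelets adjusted to 2×10⁸/ml with autologous PPP, and 0.5 ml is pre-mixed with NS or drug at six tenfold-spaced final concentrations. After baseline the agonist is added (thrombin final 0.1 U/ml). Optical aggregation is read at 37 °C for 5 min. Peak height is taken as maximal aggregation, and % inhibition is calculated against NS. Run in sextuplicate; IC50 from the concentration–inhibition curve.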

[5] = tested on: Rattus norvegicus; assay: Antithrombotic activity in Wistar rat assessed as reduction of thrombus weight at 30 nmol/kg, iv; assay type: functional
In short: (§1)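 Male Wistar rats (250–300 g) with an arteriovenous shunt: a polyethylene tube holding a thread joins the right carotid artery to the left jugular vein. Heparin sodium is injected through the tube, then vehicle (NS) or drug dissolved in NS and kept on ice. Blood flows for 15 min, and the wet thrombus on the thread is weighed. Analysis by ANOVA.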

[6] = tested on: Rattus norvegicus; assay: Antithrombotic activity in Wistar rat assessed as reduction of thrombus weight at 30 nmol/kg, po; assay type: functional
In short: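 Drug in NS (or NS alone, 0.6 ml) is given orally to male Wistar rats (250–300 g), then pentobarbital sodium 80.0 mg/kg ip. Thirty min later the right carotid artery and left jugular vein are exposed and joined by a heparinized thread-containing shunt. Blood flows for 15 min, and the wet thrombus is weighed. n=12; analysis by ANOVA.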

[7] = tested on: Rattus norvegicus; assay: Antithrombotic activity in iv dosed Wistar rat assessed as reduction of thrombus weight; assay type: functional, organism-based; in short: as §1
[8] = tested on: Rattus norvegicus; assay: Antithrombotic activity in Wistar rat assessed as reduction of thrombus weight at 3 nmol/kg, iv; assay type: functional; in short: as §1
[9] = tested on: Rattus norvegicus; assay: Antithrombotic activity in Wistar rat assessed as reduction of thrombus weight at 0.3 nmol/kg, iv; assay type: functional; in short: as §1
[10] = tested on: Rattus norvegicus; assay: Antithrombotic activity in Wistar rat assessed as reduction of thrombus weight at 165 umol/kg, iv; assay type: functional; in short: as §1
[11] = tested on: Rattus norvegicus; assay: Antithrombotic activity in Wistar rat assessed as reduction of thrombus weight at 15 umol/kg, iv; assay type: functional; in short: as §1
[12] = tested on: Rattus norvegicus; assay: Antithrombotic activity in Wistar rat assessed as reduction of thrombus weight at 0.03 nmol/kg, iv; assay type: functional; in short: as §1

Compound `N[C@@H](Cc1ccc(O)cc1)C(=O)N1Cc2ccccc2C[C@H]1C(=O)N[C@@H](Cc1ccc(O)cc1)C(=O)O` (H-Tyr-[Tic]-Tyr-OH) has an IC50 [1] of 2.58 nM, an IC50 [2] of 8.83 nM and an IC50 [3] of 4.52 nM. For the same compound, the IC50 [4] was 9.84 nM and the Activity [5] was 18.79 mg.

`CC(C)C[C@H](NC(=O)[C@@H]1Cc2ccccc2CN1C(=O)[C@@H](N)CC(C)C)C(=O)O` (H-Leu-[Tic]-Leu-OH) was tested, and the IC50 [1] was 2.57 nM, the IC50 [2] was 8.17 nM and the IC50 [3] was 5.03 nM. It also gave an IC50 [4] of 10 nM and an Activity [5] of 19.53 mg.

With `N[C@@H](CC(=O)O)C(=O)N1Cc2ccccc2C[C@H]1C(=O)N[C@@H](CC(=O)O)C(=O)O` (H-Asp-[Tic]-Asp-OH) the IC50 [1] was 3.48 nM, the IC50 [2] was 9.55 nM and the IC50 [3] was 4.37 nM. For the same compound, the IC50 [4] was 11.1 nM and the Activity [5] was 20.49 mg.

Compound `CC(C)[C@H](N)C(=O)N1Cc2ccccc2C[C@H]1C(=O)N[C@H](C(=O)O)C(C)C` (H-Val-[Tic]-Val-OH) has an IC50 [1] of 2.57 nM, an IC50 [2] of 9.08 nM and an IC50 [3] of 5.87 nM. For the same compound, the IC50 [4] was 9.25 nM and the Activity [5] was 19.42 mg.

In the case of `NCC(=O)N1Cc2ccccc2C[C@H]1C(=O)NCC(=O)O` (H-Gly-[Tic]-Gly-OH), the IC50 [1] is reported as 2.44 nM, the IC50 [2] is reported as 7.95 nM and the IC50 [3] is reported as 5.15 nM. For the same compound, the IC50 [4] was 10.6 nM and the Activity [5] was 25.2 mg.

`N[C@@H](CO)C(=O)N1Cc2ccccc2C[C@H]1C(=O)N[C@@H](CO)C(=O)O` (H-Ser-[Tic]-Ser-OH) showed an IC50 [1] of 2.17 nM, an IC50 [2] of 7.99 nM and an IC50 [3] of 5.36 nM. For the same compound, the IC50 [4] was 10.2 nM and the Activity [5] was 20.97 mg.

Work on `NC(=O)C[C@H](NC(=O)[C@@H]1Cc2ccccc2CN1C(=O)[C@@H](N)CC(N)=O)C(=O)O` (H-Asn-[Tic]-Asn-OH) yielded an IC50 [1] of 3.07 nM, an IC50 [2] of 8.28 nM and an IC50 [3] of 5.39 nM. For the same compound, the IC50 [4] was 8.43 nM, the Activity [5] was 17.95 mg and the Activity [6] was 16.88 mg.

In the case of `N[C@@H](CS)C(=O)N1Cc2ccccc2C[C@H]1C(=O)N[C@@H](CS)C(=O)O` (H-Cys-[Tic]-Cys-OH), the IC50 [1] is reported as 3.26 nM, the IC50 [2] is reported as 8.18 nM and the IC50 [3] is reported as 6.32 nM. The IC50 [4] was 9.64 nM and the Activity [5] was 19.35 mg.

Work on `CSCC[C@H](NC(=O)[C@@H]1Cc2ccccc2CN1C(=O)[C@@H](N)CCSC)C(=O)O` (H-Met-[Tic]-Met-OH) yielded an IC50 [1] of 3.42 nM, an IC50 [2] of 8.19 nM and an IC50 [3] of 4.91 nM. It also gave an IC50 [4] of 9.99 nM and an Activity [5] of 19.36 mg.

`NC(=O)CC[C@H](NC(=O)[C@@H]1Cc2ccccc2CN1C(=O)[C@@H](N)CCC(N)=O)C(=O)O` (H-Gln-[Tic]-Gln-OH) gave an IC50 [1] of 2.55 nM, an IC50 [2] of 8.37 nM and an IC50 [3] of 5.72 nM. It also gave an IC50 [4] of 9.13 nM, an Activity [5] of 18.13 mg and an Activity [6] of 18.23 mg.

Compound `N[C@@H](CCC(=O)O)C(=O)N1Cc2ccccc2C[C@H]1C(=O)N[C@@H](CCC(=O)O)C(=O)O` (H-Glu-[Tic]-Glu-OH) has an IC50 [1] of 2.19 nM, an IC50 [2] of 9.86 nM and an IC50 [3] of 4.19 nM. It also gave an IC50 [4] of 10.3 nM and an Activity [5] of 18.95 mg.

Compound `C[C@H](N)C(=O)N1Cc2ccccc2C[C@H]1C(=O)N[C@@H](C)C(=O)O` has an IC50 [1] of 2.36 nM, an IC50 [2] of 8.73 nM and an IC50 [3] of 5.6 nM. The IC50 [4] was 9.48 nM, the Activity [7] was “Dose-dependent effect” and the Activity [5] was 17.12 mg. The Activity [8] was 23.35 mg, the Activity [9] was 29.77 mg and the Activity [6] was 18.89 mg.

Work on `CC(=O)Oc1ccccc1C(=O)O` [ASPIRIN] yielded an Activity [10] of 13.22 mg.

`N[C@@H](Cc1ccccc1)C(=O)N1Cc2ccccc2C[C@H]1C(=O)N[C@@H](Cc1ccccc1)C(=O)O` (H-Phe-[Tic]-Phe-OH) gave an IC50 [1] of 2.23 nM, an IC50 [2] of 7.84 nM and an IC50 [3] of 4.92 nM. The IC50 [4] was 8.87 nM and the Activity [5] was 22.51 mg.

Work on `O=C(O)[C@@H]1Cc2ccccc2CN1` yielded an Activity [11] of 21.52 mg.

For `C[C@@H](O)[C@H](N)C(=O)N1Cc2ccccc2C[C@H]1C(=O)N[C@H](C(=O)O)[C@@H](C)O` (H-Thr-[Tic]-Thr-OH), the IC50 [1] was 2.89 nM, the IC50 [2] was 10 nM and the IC50 [3] was 4.14 nM. The IC50 [4] was 10.8 nM, the Activity [7] was “Dose-dependent effect” and the Activity [5] was 14.32 mg. The Activity [8] was 20.95 mg, the Activity [9] was 28.63 mg and the Activity [6] was 17.53 mg.

With `NCCCC[C@H](NC(=O)[C@@H]1Cc2ccccc2CN1C(=O)[C@@H](N)CCCCN)C(=O)O` (H-Lys-[Tic]-Lys-OH) the IC50 [1] was 3.73 nM, the IC50 [2] was 9.64 nM and the IC50 [3] was 5.67 nM. For the same compound, the IC50 [4] was 8.98 nM, the Activity [5] was 18.65 mg and the Activity [6] was 19.72 mg.

Compound `N=C(N)NCCC[C@H](NC(=O)[C@@H]1Cc2ccccc2CN1C(=O)[C@@H](N)CCCNC(=N)N)C(=O)O` (H-Arg-[Tic]-Arg-OH) has an IC50 [1] of 3.15 nM, an IC50 [2] of 9.17 nM and an IC50 [3] of 6.07 nM. For the same compound, the IC50 [4] was 9.87 nM, the Activity [7] was “Dose-dependent effect” and the Activity [5] was 10.61 mg. For the same compound, the Activity [8] was 16.29 mg, the Activity [12] was 19.71 mg and the Activity [6] was 15.15 mg.

For `N[C@@H](Cc1c[nH]cn1)C(=O)N1Cc2ccccc2C[C@H]1C(=O)N[C@@H](Cc1cnc[nH]1)C(=O)O` (H-His-[Tic]-His-OH), the IC50 [1] was 2.84 nM, the IC50 [2] was 9.38 nM and the IC50 [3] was 5.57 nM. For the same compound, the IC50 [4] was 10 nM and the Activity [5] was 20.91 mg.

`CC[C@H](C)[C@H](N)C(=O)N1Cc2ccccc2C[C@H]1C(=O)N[C@H](C(=O)O)[C@@H](C)CC` (H-Ile-[Tic]-Ile-OH) gave an IC50 [1] of 2.89 nM, an IC50 [2] of 8.92 nM and an IC50 [3] of 5.64 nM. For the same compound, the IC50 [4] was 11.3 nM and the Activity [5] was 24.3 mg.
